RanGTP-Impb inh = disruptors of Ran-importin-beta complex formation – biochemical, FRET, CFP-Ran, YFP-importin-beta, homogeneous, primary screen; cell-free CFP-Ran/YFP-importin-beta FRET ratio; inhibition, % (test concentration not listed); hit rate 1.1% among 300,000; AID 2216;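 active = more than half of the replicate wells show a fall in the fluorescence ratio signal beyond about 16%, limit read from the data, passing the limit was not always enough; inconclusive = exactly half of the replicate wells pass the set limit; inactive = fewer than half of replicates pass the limit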
Runt-SMMHC FRET = inhibitors of human RUNX1 Runt domain binding to CBFb-SMMHC; Q01196+Q13951; Cerulean-Runt/Venus-CBFb-SMMHC FRET ratio 530/480, 1 h; inhibition, % at 20 µM; hit rate 0.74% among 220,000; AID 1434;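 active = mean inhibition across duplicate retests at 20 µM reaching about 50%, limit read from the data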;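 note: inhibitors lower the FRET ratio by blocking Runt binding to CBFb-SMMHC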
Target sequence (Q01196 whole entry, looked up, the tested form may be a part): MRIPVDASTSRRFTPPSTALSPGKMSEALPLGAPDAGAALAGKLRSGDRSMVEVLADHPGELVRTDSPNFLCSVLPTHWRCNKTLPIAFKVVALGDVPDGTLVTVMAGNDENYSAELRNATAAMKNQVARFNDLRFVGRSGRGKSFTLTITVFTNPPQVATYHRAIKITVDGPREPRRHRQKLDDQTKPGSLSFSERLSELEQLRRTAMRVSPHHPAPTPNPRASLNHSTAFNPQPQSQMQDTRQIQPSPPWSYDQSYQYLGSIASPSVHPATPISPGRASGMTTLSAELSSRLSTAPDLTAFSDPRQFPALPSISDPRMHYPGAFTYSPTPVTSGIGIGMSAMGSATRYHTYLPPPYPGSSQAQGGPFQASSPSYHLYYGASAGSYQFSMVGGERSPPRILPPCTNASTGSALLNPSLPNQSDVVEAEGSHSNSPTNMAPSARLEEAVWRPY
Target sequence (Q13951 whole entry, looked up, the tested form may be a part): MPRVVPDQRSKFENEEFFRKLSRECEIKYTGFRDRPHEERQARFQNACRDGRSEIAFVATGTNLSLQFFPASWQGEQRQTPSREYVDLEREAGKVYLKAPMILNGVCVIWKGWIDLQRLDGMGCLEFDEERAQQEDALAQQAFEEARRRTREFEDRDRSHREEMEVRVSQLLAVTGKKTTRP
Runt-CBFb FRET = inhibitors of human RUNX1 Runt domain binding to CBFb; Q01196+Q13951; Cerulean-Runt/Venus-CBFb FRET ratio 530/480, 1 h; inhibition, % at 20 µM; hit rate 0.46% among 220,000;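 active = inhibition over about 50% at 20 µM in the single-dose screen, limit read from the data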
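System: Cerulean-labeled Runt domain protein | Quantity: 100 nM of each labeled protein | Schedule: 1 h compound exposure, room temperature | Detection: Fluorescence energy transfer, 422 nm excitation, 530/480 nm emission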
IMP-1 inhibitor = blocks Pseudomonas aeruginosa IMP-1 metallo-beta-lactamase | purified IMP-1, nitrocefin hydrolysis, epi-absorbance fluorescence | inhibition, % at 5.6 µM | hit rate 0.45% among 290,000 | AID 1556;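 active = inhibition above the mean plus 3 SD of all compounds in the same screening run, cut at about 4.5% in these data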
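assay system = purified recombinant IMP-1 metallo-beta-lactamase enzyme | schedule = 15 min preincubation plus 25 min reaction at 25 °C | signal = Epi-absorbance fluorescence, 480 nm excitation, 530 nm emission | read-out basis = percent inhibition from optical density relative to buffer-blank wells | controls = IMP-1 with DMSO as 0%, enzyme-free DMSO as 100%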
VIM-2 inhibitor = blocks Pseudomonas aeruginosa VIM-2 metallo-beta-lactamase; purified VIM-2, nitrocefin hydrolysis, epi-absorbance fluorescence; inhibition, % at 5.6 µM; hit rate 0.89% among 290,000;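 active = inhibition above the mean of all tested compounds plus 3 SD, cutoff set per screening run, cut at about 7.5% in these data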;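 note: red hydrolysis product quenches plate fluorescence so inhibitors raise well fluorescence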
Numbers stand for hits. In the library only some 2.6% were active in any assay of this set; here they are far more common.

`CC1CCN(S(=O)(=O)c2cn(CC(=O)Nc3ccc(OC(F)(F)F)cc3)cn2)CC1` gave RanGTP-Impb inh inactive, IMP-1 inhibitor 8.8 and VIM-2 inhibitor inactive.
Screening O=C(CCn1c(=O)sc2ccccc21)NC1CCCCC1 returned RanGTP-Impb inh inactive, IMP-1 inhibitor inactive and VIM-2 inhibitor inactive.
CCN(CC)c1ccc(C(=O)OCc2cc(=O)oc3cc(O)ccc23)cc1 was read as RanGTP-Impb inh inactive, Runt-SMMHC FRET 119.3, Runt-CBFb FRET 50.4, IMP-1 inhibitor inactive and VIM-2 inhibitor inactive.
`O=c1[nH]c2ccccc2cc1CN(CC1CCCO1)S(=O)(=O)c1ccc(Cl)cc1` (stereo not drawn) gave RanGTP-Impb inh inactive, IMP-1 inhibitor inactive and VIM-2 inhibitor inactive.
Screening Nc1c(C(=O)NCCN2CCOCC2)c2nc3ccccc3nc2n1-c1ccccc1 returned RanGTP-Impb inh 81, Runt-SMMHC FRET 98, Runt-CBFb FRET inactive, IMP-1 inhibitor inactive and VIM-2 inhibitor inactive.
O=C(NC1CC1)c1ccc(CS(=O)c2ccc(Br)cc2)o1 (stereo not drawn) was read as RanGTP-Impb inh inactive, IMP-1 inhibitor inactive and VIM-2 inhibitor inactive.
Cc1ccc(NC(=O)C(C)OC(=O)Cn2[nH]c(=O)c3ccccc3c2=O)cc1 (stereo not drawn) was read as RanGTP-Impb inh inactive.
`CCOC(=O)C1=C(COC(=O)/C=C/c2ccc(OC)cc2OC)NC(=O)NC1C` (stereo not drawn) gave RanGTP-Impb inh inactive.
For COc1ccc(S(=O)(=O)NNC(=O)C23CC4CC(CC(C4)C2)C3)cc1[N+](=O)[O-] the results were RanGTP-Impb inh inactive.
Cc1cc(Nc2ccccc2)nn1C(=O)c1ccc(Br)cc1 was read as RanGTP-Impb inh inactive, Runt-SMMHC FRET inactive, Runt-CBFb FRET inactive, IMP-1 inhibitor inactive and VIM-2 inhibitor inactive.
Cc1nc(NCCN2CCOCC2)c2oc3ccccc3c2n1 was read as RanGTP-Impb inh inactive, Runt-SMMHC FRET inactive, Runt-CBFb FRET inactive, IMP-1 inhibitor inactive and VIM-2 inhibitor inactive.
For N#CC1=C(N)N2C(=C(C#N)C1c1ccccc1)Sc1ccccc12 (stereo not drawn) the results were RanGTP-Impb inh inconclusive, Runt-SMMHC FRET inactive, Runt-CBFb FRET inactive, IMP-1 inhibitor inactive and VIM-2 inhibitor inactive.
`CCc1nc(Nc2ccccc2)c2oc3ccccc3c2n1` gave RanGTP-Impb inh inactive, Runt-SMMHC FRET inactive, Runt-CBFb FRET inactive, IMP-1 inhibitor inactive and VIM-2 inhibitor inactive.
For Cc1ccc(S(=O)(=O)Nc2cccc(Cl)c2)cc1NC(=O)c1cccnc1 the results were RanGTP-Impb inh 62, Runt-SMMHC FRET inactive, Runt-CBFb FRET inactive, IMP-1 inhibitor inactive and VIM-2 inhibitor inactive.
Screening NS(=O)(=O)c1ccc(S(=O)(=O)N(Cc2ccccc2F)CC2CCCO2)cc1 (stereo not drawn) returned RanGTP-Impb inh inactive, Runt-SMMHC FRET inactive, Runt-CBFb FRET inactive, IMP-1 inhibitor 5.0 and VIM-2 inhibitor inactive.
For Cc1ccc(Nc2nc(-c3c(C)nc4ncccn34)cs2)cc1 the results were RanGTP-Impb inh inactive, Runt-SMMHC FRET inactive, Runt-CBFb FRET inactive, IMP-1 inhibitor inactive and VIM-2 inhibitor inactive.
For O=C(O)c1ccccc1SCc1csc(-c2ccccc2)n1 the results were RanGTP-Impb inh 26.7, IMP-1 inhibitor inactive and VIM-2 inhibitor inactive.
For Cc1ccc2nc3c(cc(C(=O)NCC4CCCO4)c(=N)n3C3CCCC3)c(=O)n2c1 (stereo not drawn) the results were RanGTP-Impb inh 193.9, IMP-1 inhibitor inactive and VIM-2 inhibitor 7.9.
Screening COc1ccc(CCn2c(=N)c(C(=O)NCC3CCCO3)cc3c(=O)n4ccccc4nc32)cc1 (stereo not drawn) returned RanGTP-Impb inh inactive, IMP-1 inhibitor inactive and VIM-2 inhibitor inactive.
For Cc1ccc(C(=O)Cn2c(=N)n(N)c3ccccc32)cc1 the results were RanGTP-Impb inh inactive, IMP-1 inhibitor inactive and VIM-2 inhibitor inactive.
For OCCCNc1c2ccccc2nc2ccccc12 the results were RanGTP-Impb inh 51, IMP-1 inhibitor inactive and VIM-2 inhibitor 8.3.
`CCCOc1ccccc1C1C(C(=O)OC)=CN(C(C)C)C=C1C(=O)OC` gave RanGTP-Impb inh 115.3, Runt-SMMHC FRET 58.5, Runt-CBFb FRET 85.5, IMP-1 inhibitor inactive and VIM-2 inhibitor inactive.
Screening Nc1c(/C=C2/C=CC(=O)C(O)=C2)c(=O)nc2sc(CC(=O)N3CCCCC3)nn12 returned RanGTP-Impb inh inactive, IMP-1 inhibitor inactive and VIM-2 inhibitor 11.
Screening O=C(O)Cc1cn(Cc2ccc(F)cc2)c2ccccc12 returned RanGTP-Impb inh inactive, Runt-SMMHC FRET inactive, Runt-CBFb FRET inactive, IMP-1 inhibitor inactive and VIM-2 inhibitor inactive.
Screening CCCc1cc(=O)oc2cc(OCC(=O)NCCCn3ccnc3)ccc12 returned RanGTP-Impb inh inactive, IMP-1 inhibitor inactive and VIM-2 inhibitor 9.0.
For N#Cc1ccccc1NC1=CC(=O)CCC1 the results were RanGTP-Impb inh 58, Runt-SMMHC FRET inactive, Runt-CBFb FRET inactive, IMP-1 inhibitor inactive and VIM-2 inhibitor inactive.
CSc1nc(SCCN(C)C)c2c3c(sc2n1)COC(C)(C)C3 was read as RanGTP-Impb inh inconclusive, Runt-SMMHC FRET inactive, Runt-CBFb FRET inactive, IMP-1 inhibitor inactive and VIM-2 inhibitor 8.9.
CC1(C)CC(NCCN2CCN(C3=CC(=C(C#N)C#N)CC(C)(C)C3)CC2)=CC(=C(C#N)C#N)C1 was read as RanGTP-Impb inh inactive, Runt-SMMHC FRET inactive, Runt-CBFb FRET inactive, IMP-1 inhibitor inactive and VIM-2 inhibitor inactive.
For COc1ccc(-c2cc(C(=O)O)c3c(C)nn(-c4ccccn4)c3n2)cc1 the results were RanGTP-Impb inh inactive, Runt-SMMHC FRET inactive, Runt-CBFb FRET inactive, IMP-1 inhibitor inactive and VIM-2 inhibitor inactive.
`O=S(=O)(Cc1nnnn1-c1ccccc1)c1ccc(Cl)cc1` gave RanGTP-Impb inh inactive, IMP-1 inhibitor inactive and VIM-2 inhibitor inactive.
Screening Cc1ccc(C(=O)COC(=O)c2cc(=O)[nH]c3ccccc23)cc1C returned RanGTP-Impb inh 37, Runt-SMMHC FRET inactive, Runt-CBFb FRET inactive, IMP-1 inhibitor inactive and VIM-2 inhibitor inactive.
`CCOc1ccc(-n2c(=O)c3c(C)c(C(=O)N(C)C)sc3n(CC(=O)Nc3ccccc3F)c2=O)cc1` gave RanGTP-Impb inh 19.0, Runt-SMMHC FRET inactive, Runt-CBFb FRET inactive, IMP-1 inhibitor inactive and VIM-2 inhibitor inactive.
O=[N+]([O-])c1cnc(Nc2ccccc2)nc1Nc1ccccc1 was read as RanGTP-Impb inh inactive, IMP-1 inhibitor inactive and VIM-2 inhibitor inactive.
`CCOC(=O)c1ccc(-c2ccc(/C=N/NC(=O)c3cncc(Br)c3)o2)cc1` gave RanGTP-Impb inh inactive, Runt-SMMHC FRET inactive, Runt-CBFb FRET inactive, IMP-1 inhibitor inactive and VIM-2 inhibitor inactive.
